# An excerpt weighted towards active compounds, which were near 1.7% of everything screened.
# M5 ag – human M5 muscarinic receptor agonists, primary screen, CHO-K1 cells, Fluo-8 calcium fluorescence; Muscarinic acetylcholine receptor M5 (Homo sapiens), P08912; CHO-K1 hM5 cells; 0% DMSO wells, 100% maximal acetylcholine response; activation, % at 3 µM; 360,000 compounds, 0.19% hits; AID 624037, 2012;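 active means activation above the run's mean over test compounds plus 3 SD, cut at about 23% in these data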;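 further: signal is peak over basal fluorescence ratio across the kinetic read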
# Target sequence (P08912 whole entry, looked up): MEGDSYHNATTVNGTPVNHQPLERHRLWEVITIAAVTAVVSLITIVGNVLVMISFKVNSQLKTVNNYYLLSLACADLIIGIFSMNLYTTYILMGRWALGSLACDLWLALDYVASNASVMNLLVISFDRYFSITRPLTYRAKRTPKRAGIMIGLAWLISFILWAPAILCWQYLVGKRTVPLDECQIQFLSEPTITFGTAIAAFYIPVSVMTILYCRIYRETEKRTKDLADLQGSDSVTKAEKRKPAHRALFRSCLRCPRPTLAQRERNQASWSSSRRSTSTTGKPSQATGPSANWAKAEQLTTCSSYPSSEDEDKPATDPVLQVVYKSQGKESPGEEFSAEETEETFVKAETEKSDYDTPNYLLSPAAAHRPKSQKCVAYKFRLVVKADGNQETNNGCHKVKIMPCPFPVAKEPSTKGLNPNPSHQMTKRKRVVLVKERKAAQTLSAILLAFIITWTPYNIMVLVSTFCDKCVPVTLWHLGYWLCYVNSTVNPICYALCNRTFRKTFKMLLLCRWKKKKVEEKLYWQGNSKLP
# CHO-K1 Ca antag – M1 antagonist counterscreen hit in parental CHO-K1 cells. ATP-induced calcium, Fluo-8 fluorescence. inhibition, % at 3 µM. 360,000 compounds, 0.6% hits;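 active means inhibition above a per-plate cutoff, the plate's mean sample inhibition plus 3 SD, cut at about 24% in these data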;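 further: 0% = DMSO plus EC80 ATP and 100% = DMSO alone without ATP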
# CHO-K1 Ca ag – counter-screen for M1 agonists: effect in parental CHO-K1 cells | Fluo-8 calcium fluorescence; scaled to maximal ATP response, vehicle zero | activation, % at 3 µM | 360,000 compounds, 0.48% hits; in the data active means activation above about 15%;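 further: untransfected CHO-K1 host cells lacking M1 receptor as counterscreen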
# CHRM5 PAM – human M5 muscarinic receptor positive allosteric modulators, primary screen, CHO-K1 cells, Fluo-8 calcium fluorescence; 360,000 compounds, 0.3% hits; AID 624038, 2012; CHO-K1 hM5, ACh EC20 PAM; 0% = ACh EC20, 100% = ACh EC100; activation, % at 3 µM;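 active means activation above the run cutoff, the mean activation of all test compounds plus 3 SD, cut at about 18% in these data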
#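 system = human M5 receptor in CHO-K1 cells | reagent = EC20 acetylcholine as agonist stimulus | compound dosing = single-point, 3 µM nominal | incubation = Fluo-8 loading 80 min at 37 °C plus 30 min room temperature | detection = Fluo-8 calcium dye fluorescence, kinetic read | benchmarks = low control EC20 acetylcholine (0%), high control EC100 acetylcholine (100%)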
# CHO-K1 Ca PAM – nonselective calcium activators in parental CHO-K1 cells, primary screen, counter-screen for M1 PAM project, cell-based, Fluo-8 calcium fluorescence, full deck, 1536-well; ATP EC20; 0% at ATP EC20, 100% at ATP max; activation, % at 3 µM; 360,000 compounds, 0.02% hits; AID 602247, 2012;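 active means activation above the run cutoff, the mean activation of all test compounds plus 3 SD, cut at about 40% in these data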;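 further: peak over basal fluorescence ratio in a 140 s read after ATP addition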
# CHRM5 antagonist – human M5 muscarinic receptor antagonists, primary screen, CHO cells, Fluo-8 calcium fluorescence; 360,000 compounds, 0.59% hits; AID 624040, 2012; CHO-hM5 cells, ACh EC80; inhibition, % at 3 µM; Muscarinic acetylcholine receptor M5 (Homo sapiens), P08912;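 active means inhibition above a per-plate cutoff, the mean of that plate's test compounds plus 3 SD, cut at about 27% in these data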;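 further: 0% = acetylcholine EC80 with DMSO and 100% = DMSO without agonist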
# An asterisk follows results filed as active.
SMILES,M5 ag,CHO-K1 Ca antag,CHO-K1 Ca ag,CHRM5 PAM,CHO-K1 Ca PAM,CHRM5 antagonist
c1ccc2c(c1)ncn2CCN1CCCCC1,-6,-18,1,20*,19,-11
COC(=O)c1[nH]c2c(c1C)C(=O)CC(c1ccc(OC)c(OC)c1)C2 (stereo unspecified),4,11,23*,-7,-6,13
COc1ccc(NCc2nnc(SCC(=O)c3ccc(OC)cc3)n2C)cc1,-2,-11,0,36*,4,33*
O=C(NCC1CCCO1)c1ccccc1OCc1ccc(Cl)cc1 (stereo unspecified),1,-4,3,-4,-2,6
COc1ccc(-n2nc(C(=O)NCC(=O)N3CCN(C)CC3)c3ccccc3c2=O)cc1OC,-6,-13,1,10,14,0
COc1ccc(C2=NNC(=O)CC2)cc1,3,0,0,24*,2,-10
CC(C)c1nc(SCC(=O)Nc2c[nH]c(=O)[nH]c2=O)c2cnn(-c3ccccc3)c2n1,-2,41*,-1,0,3,1
COc1ccc(C(CCNCc2ccc(N(C)C)cc2)C(C)C)cc1 (stereo unspecified),3,28*,7,-29,-28,19
CCc1nc(SCc2cccnc2)[nH]c(=O)c1C,-5,-11,0,-2,-6,7
COc1ccc(NC(=O)N(CCO)Cc2cc3c(C)cc(C)cc3[nH]c2=O)cc1,-3,-7,1,0,13,-7
COc1cc(OC)c(OC)cc1CN1CCN(Cc2ccc(C(F)(F)F)cc2)CC1,0,-18,0,22*,25,-7
CC(C)CC(=O)OC1C(N2CCOCC2)c2c(ccc(/C=C/C(=O)N3CCOCC3)c2O)OC1(C)C (stereo unspecified),0,4,15*,0,14,-6
Cc1noc(COc2ccccc2OCC(N)=O)n1,-1,-1,16*,2,19,0
COc1ccccc1OCCNC(=O)c1ccc(C(C)(C)C)cc1,-3,-8,4,20*,27,-8
O=S(=O)(c1ccc(N2CCOCC2)nc1)N1CCOCC1,1,-13,0,1,-1,6
COc1cc(OC)cc(C2=Cc3ccc(OC)cc3C(CC(C)=O)N2c2ccc(C#CC3(O)CCCCC3)cc2)c1 (stereo unspecified),-3,-13,1,6,28,-12
C[C@@H]1COC(=O)[C@H](CC(=O)OC(C)(C)C)C/C=C\C[C@H](CC(=O)N(CCO)Cc2ccccc2)C(=O)N1,-5,2,0,3,8,15
Cn1c(Cl)c(/C=N/OC(=O)C2CC2)c2ccccc21,-8,-14,0,6,19,3
O=[N+]([O-])c1cccc(OCc2cn3cccnc3n2)c1,0,19,0,-2,-13,7
CCN(CC)CCNC(=O)c1ccc(NC(=O)c2cc(S(=O)(=O)N3CCCCC3)ccc2C)cc1,-10,-16,2,-38,8,36*
CC1(C)Cc2noc(N)c2C(C)(C)N1O,0,25*,0,5,-8,-12
C/C(=N/NC(=O)CNC(=O)c1ccc2c(c1)OCO2)c1ccc2c(c1)CCCC2,-2,25*,-1,0,-17,10
COc1ccc(OCC(=O)Nc2nccs2)cc1,-1,-5,17*,1,13,8
C[N+]1(C)CCC(=C2c3ccccc3CC(=O)c3sccc32)CC1,-8,16,0,-17,-8,77*
COc1ccc(C)cc1NC(=O)COC(=O)Cc1ccc(-c2ccccc2)cc1,-1,-4,1,-1,23,-2
COc1ccc(C(=O)NCC(=O)OCc2ccc([N+](=O)[O-])cc2)cc1,-4,-5,0,-5,24,10

# Compound activity deposited in PubChem by The Scripps Research Institute Molecular Screening Center.
